Data taken from ChEMBL document CHEMBL4261631, “Synthetic thiosemicarbazones as a new class of Mycobacterium tuberculosis protein tyrosine phosphatase A inhibitors” (Bioorg Med Chem, 2018).

Tests used:
[1] = target: T1, Phosphotyrosine protein phosphatase (Mycobacterium tuberculosis, UniProt A0A045ISB3); test: Inhibition of recombinant Mycobacterium tuberculosis PtpB using p-nitrophenyl phosphate as substrate preincubated for 10 mins followed by substrate addition and measured every minute for 10 mins by UV-VIS spectrophotometric analysis
T1 sequence (A0A045ISB3 whole entry): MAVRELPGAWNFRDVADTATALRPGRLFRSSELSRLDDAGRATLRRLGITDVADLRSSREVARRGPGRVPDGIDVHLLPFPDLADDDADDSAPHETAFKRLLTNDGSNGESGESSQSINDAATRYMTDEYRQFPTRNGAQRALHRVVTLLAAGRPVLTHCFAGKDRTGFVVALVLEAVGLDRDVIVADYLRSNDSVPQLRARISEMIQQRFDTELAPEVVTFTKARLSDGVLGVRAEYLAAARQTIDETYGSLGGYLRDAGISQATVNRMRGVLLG
How it was run: (§1)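 Recombinant PTP at PtpB 50 nM, LYP 169 nM, PTP-PEST 205 nM or PTP1B 38 nM, in 20 mM imidazole pH 7.0. Inhibitor (0.5–50 µM, DMSO ≤4% v/v) premixed with enzyme 10 min at 37 °C. Started with 10 mM pNPP. A410 each min for 10 min. Activity from 7 min minus 2 min. IC50 by linear regression. Triplicate.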

[2] = target: T2, Tyrosine-protein phosphatase non-receptor type 22 (Homo sapiens, UniProt Q9Y2R2); test: Inhibition of recombinant human LYP using p-nitrophenyl phosphate as substrate preincubated for 10 mins followed by substrate addition and measured every minute for 10 mins by UV-VIS spectrophotometric analysis; how it was run: as §1
T2 sequence (Q9Y2R2 whole entry): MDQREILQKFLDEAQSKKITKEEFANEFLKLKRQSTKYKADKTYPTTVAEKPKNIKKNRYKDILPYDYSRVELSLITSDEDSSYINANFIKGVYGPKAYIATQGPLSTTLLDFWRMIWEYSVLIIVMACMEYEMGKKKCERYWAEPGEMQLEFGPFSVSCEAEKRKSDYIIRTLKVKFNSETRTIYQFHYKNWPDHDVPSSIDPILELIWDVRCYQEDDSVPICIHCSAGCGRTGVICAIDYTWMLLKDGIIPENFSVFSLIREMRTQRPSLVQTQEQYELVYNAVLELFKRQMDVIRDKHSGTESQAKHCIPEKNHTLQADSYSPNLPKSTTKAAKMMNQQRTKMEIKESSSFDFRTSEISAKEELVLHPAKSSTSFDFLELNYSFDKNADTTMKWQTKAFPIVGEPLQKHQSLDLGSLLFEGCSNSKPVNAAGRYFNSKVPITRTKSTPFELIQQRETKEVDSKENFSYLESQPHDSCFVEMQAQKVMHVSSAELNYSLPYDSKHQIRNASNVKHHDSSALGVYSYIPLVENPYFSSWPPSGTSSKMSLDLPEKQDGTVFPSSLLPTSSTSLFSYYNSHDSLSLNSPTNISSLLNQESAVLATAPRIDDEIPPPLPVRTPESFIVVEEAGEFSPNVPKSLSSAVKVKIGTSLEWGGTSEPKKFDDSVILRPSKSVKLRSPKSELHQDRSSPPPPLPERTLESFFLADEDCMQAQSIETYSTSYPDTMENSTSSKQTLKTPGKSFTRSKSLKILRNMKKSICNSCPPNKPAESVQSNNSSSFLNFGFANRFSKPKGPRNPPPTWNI

[3] = Selectivity index, ratio of IC50 for recombinant human PTP-PEST to IC50 for recombinant Mycobacterium tuberculosis PtpA
How it was run: (§2)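 Selectivity index calculated as IC50 for PtpB, LYP, PTP-PEST or PTP1B divided by IC50 for PtpA. Both IC50 values come from pNPP hydrolysis at 37 °C with 10 min enzyme–inhibitor premix and A410 readout, using 0.5–50 µM inhibitor.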

[4] = target: T3, Tyrosine-protein phosphatase non-receptor type 1 (Homo sapiens, UniProt P18031); test: Inhibition of recombinant human Ptp1B using p-nitrophenyl phosphate as substrate preincubated for 10 mins followed by substrate addition and measured every minute for 10 mins by UV-VIS spectrophotometric analysis; how it was run: as §1
T3 sequence (P18031 whole entry): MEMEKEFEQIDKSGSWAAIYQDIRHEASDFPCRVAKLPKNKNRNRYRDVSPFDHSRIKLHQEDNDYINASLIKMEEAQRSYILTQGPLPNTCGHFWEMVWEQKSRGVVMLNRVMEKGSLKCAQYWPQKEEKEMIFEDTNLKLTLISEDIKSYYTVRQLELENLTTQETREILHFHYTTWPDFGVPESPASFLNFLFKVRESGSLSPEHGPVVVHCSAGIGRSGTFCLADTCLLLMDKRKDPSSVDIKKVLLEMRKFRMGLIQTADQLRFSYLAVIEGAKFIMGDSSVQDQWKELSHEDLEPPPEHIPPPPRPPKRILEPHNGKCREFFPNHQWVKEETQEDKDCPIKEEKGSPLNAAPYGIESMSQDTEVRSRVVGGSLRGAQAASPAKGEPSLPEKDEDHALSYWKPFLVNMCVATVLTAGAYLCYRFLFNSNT

[5] = Selectivity index, ratio of IC50 for recombinant human LYP to IC50 for recombinant Mycobacterium tuberculosis PtpA; how it was run: as §2
[6] = test system: Mycobacterium tuberculosis; test: Selectivity index, ratio of IC50 for recombinant Mycobacterium tuberculosis PtpB to IC50 for recombinant Mycobacterium tuberculosis PtpA; how it was run: as §2
[7] = target: T4, Low molecular weight protein-tyrosine phosphatase A (Mycobacterium tuberculosis, UniProt P9WIA1); test: Competitive inhibition of Mycobacterium tuberculosis PtpA using p-nitrophenyl phosphate as substrate by Michaelis-Menten plot analysis
T4 sequence (P9WIA1 whole entry): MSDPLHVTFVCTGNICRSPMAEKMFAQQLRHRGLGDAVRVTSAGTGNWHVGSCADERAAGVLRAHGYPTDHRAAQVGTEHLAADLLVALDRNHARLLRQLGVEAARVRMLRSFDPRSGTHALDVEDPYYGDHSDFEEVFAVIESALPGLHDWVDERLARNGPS
How it was run: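 Mtb PtpA-catalysed pNPP hydrolysis with pNPP varied 0.2–20 mM at each of three inhibitor concentrations. Rates expressed as specific activity (µmol pNPP min-1 mg-1). Vmax and Km fitted to Michaelis–Menten equation. Ki from non-linear fits to competitive or non-competitive inhibition equation, at least three independent experiments.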

SMILES | IC50 [1] | IC50 [2] | Ratio IC50 [3] | IC50 [4] | Ratio IC50 [5] | Ratio IC50 [6] | Ki [7]
O=[N+]([O-])c1ccc(/C=N/NC(=S)Nc2cccc3ccccc23)cc1 | 18.4 µM | > 50 µM | > 5.3 | 17 µM | > 5.3 | 1.9 | –
Cc1ccc(NC(=S)N/N=C/c2ccc(-c3cc(C(F)(F)F)ccc3Cl)o2)cc1 | 30.3 µM | > 50 µM | > 5.5 | 38.2 µM | > 5.5 | 3.3 | 12 µM
FC(F)(F)c1ccc(Cl)c(-c2ccc(/C=N/NC(=S)Nc3cccc4ccccc34)o2)c1 | 6.2 µM | > 50 µM | 5.4 | 9.4 µM | > 10.3 | 2.1 | –
S=C(N/N=C/c1ccc(-c2ccccc2)cc1)Nc1cccc2ccccc12 | 17.6 µM | > 50 µM | > 6.8 | > 50 µM | > 6.8 | 2.4 | –
